# A selection: hits, their analogues and other compounds. The true share with any hit is near 2.5%.
# CTSL1 counter = Fasciola hepatica cathepsin L1 inhibitors, primary screen, counter-screen for PFM18AAP inhibitor project, biochemical, QFRET, fluorogenic peptide substrate. inhibition, % at 5.96 µM. 0.49% of 300,000 active. recombinant F. hepatica cathepsin L1, Z-Leu-Arg-MCA fluorescence. AID 1906, 2009;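 active = inhibition above the mean of all tested compounds plus 3 SD, set per screening campaign, cut at about 17% in these data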;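 also: 0% = plate median of test compound wells and 100% = 1 µM Z-Phe-Ala-diazomethylketone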
# TDP2 inh = human TDP2 enzyme inhibitors, primary screen, biochemical, epi absorbance, recombinant enzyme | T5PNP hydrolysis, p-nitrophenol absorbance 415 nm | inhibition, % at 12.8 µM | 0.34% of 370,000 active;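 active = inhibition above the mean of all tested compounds plus 3 SD, set per campaign, cut at about 25% in these data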;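 also: 0% = DMSO with enzyme and 100% = buffer with substrate but no TDP2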
#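 Test system: human TDP2 enzyme; Input: 120 nM TDP2 per well; Buffer or medium: Mg2+-containing Tris-HCl buffer, pH 7.5; Reagent: 5 mM T5PNP; Dosing: 12.8 µM single point, 1% DMSO; Incubation: reaction 2 h, 37 °C; Detection: p-Nitrophenol epi absorbance; Read-out: % inhibition relative to enzyme-containing and enzyme-free wells; Replicates: single well per compound.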
# PAD4 FP inh = human PAD4 inhibitors, primary screen, biochemical, fluorescence polarization, 1536-well format; Protein-arginine deiminase type-4 (Homo sapiens), Q9UM07; recombinant PAD4, RCA probe fluorescence polarization; inhibition, % at 6.36 µM; 0.41% of 330,000 active; AID 485272, 2010;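 active = percent inhibition above a cutoff equal to the mean of all tested compounds plus 3 SD, cut at about 15% in these data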;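 also: 0% = PAD4 with RCA probe and DMSO and 100% = probe without PAD4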
# Target sequence (Q9UM07 whole entry, looked up): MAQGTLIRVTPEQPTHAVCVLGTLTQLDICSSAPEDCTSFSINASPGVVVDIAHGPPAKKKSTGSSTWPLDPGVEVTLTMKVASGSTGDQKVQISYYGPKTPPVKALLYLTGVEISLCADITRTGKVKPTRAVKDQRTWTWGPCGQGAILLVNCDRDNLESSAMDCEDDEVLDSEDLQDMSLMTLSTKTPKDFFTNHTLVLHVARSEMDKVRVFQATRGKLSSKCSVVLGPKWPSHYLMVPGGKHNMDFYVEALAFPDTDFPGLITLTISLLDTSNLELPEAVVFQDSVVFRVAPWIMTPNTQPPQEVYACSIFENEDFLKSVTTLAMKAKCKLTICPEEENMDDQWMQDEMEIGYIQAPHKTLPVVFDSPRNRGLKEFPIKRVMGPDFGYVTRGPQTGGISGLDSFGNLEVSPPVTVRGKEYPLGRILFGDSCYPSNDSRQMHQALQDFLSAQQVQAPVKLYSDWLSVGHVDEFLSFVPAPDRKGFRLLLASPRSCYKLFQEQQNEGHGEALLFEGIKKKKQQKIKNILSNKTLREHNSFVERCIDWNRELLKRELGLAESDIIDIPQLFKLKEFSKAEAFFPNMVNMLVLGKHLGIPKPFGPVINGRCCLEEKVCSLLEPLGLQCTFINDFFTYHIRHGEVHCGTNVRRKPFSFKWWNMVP
# PRMT1 inh = PRMT1 methyltransferase inhibitors, primary screen, biochemical, fluorescence polarization | 1.3% of 370,000 active | Protein arginine N-methyltransferase 1 (Homo sapiens), Q99873 | inhibition, % at 2.79 µM | AID 652257, 2013 | recombinant PRMT1, activity-based probe fluorescence polarization;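 active = inhibition above about 21% made by adding two undisclosed values, limit read from the data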
# GSTO1 inh = inhibitors of recombinant GSTO1, primary screen, counter-screen for RBBP9 inhibitor project, biochemical, fluorescence polarization. Glutathione S-transferase omega-1 (Homo sapiens), P78417. activity-based probe fluorescence polarization. inhibition, % at 5.96 µM. 1.1% of 300,000 active. AID 1974, 2009;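 active = inhibition above the campaign mean inhibition plus 3 SD, cut at about 35% in these data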;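 also: 0% = GSTO1-1 with DMSO and 100% = wells lacking GSTO1-1 enzyme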
# * hit, by the source's call; . = not tested or not shown.
SMILES,CTSL1 counter,TDP2 inh,PAD4 FP inh,PRMT1 inh,GSTO1 inh
O=C(NCCN1CCOCC1)c1ccc2c(c1)N(Cc1ccccc1F)C(=O)c1ccccc1S2(=O)=O,18*,-13,2,2,4
NS(=O)(=O)c1ccc2c(c1)C1C=CCC1C(C1CC=CCC1)N2 (stereo unspecified),3,9,-7,37*,37*
COCC(=O)NCc1ccc2c(c1)cc(C)n2C,2,2,15*,6,1
O=C(/C=C/c1ccc(-c2ccccc2)o1)c1ccccc1,64*,-9,-8,25*,-7
COc1ccc(C(CNC(=O)CSc2ccc(Br)cc2C)N2CCOCC2)cc1 (stereo unspecified),24*,-13,-1,4,0
N#Cc1nc(COc2ccccc2F)oc1NCCCn1ccnc1,0,-10,0,-4,36*
Cc1oc2cc(O)ccc2c(=O)c1Oc1ccc2ccccc2c1,5,-6,2,0,37*
CCc1ccc2[nH]c(=O)c(CN(Cc3ccccc3)Cc3nnnn3Cc3ccco3)cc2c1,8,-12,-1,13,3
Cc1ccc(Cn2nnc3c2-c2ccccc2S(=O)(=O)N(C)C3)cc1,.,-5,.,1,.
CC(=O)O[C@H]1CC(C)(C)C(=C=C/C(C)=C/C=C/C(C)=C/C=C/C=C(C)/C=C/C=C(\C)C(=O)C[C@@]23O[C@]2(C)C[C@@H](O)CC3(C)C)[C@](C)(O)C1,34*,.,1,.,2
O=S(=O)(CC1NCc2cc(F)ccc21)NCc1ccccc1 (stereo unspecified),.,9,.,-1,.
CCOc1ccc(N2C(=O)CC(SCC(=O)O)C2=O)cc1 (stereo unspecified),-2,-8,2,3,5
Cc1cc([N+](=O)[O-])cc2c1NC(=O)C2(O)N1CCCC(C)C1 (stereo unspecified),5,18,0,-4,37*
O=C(NCCO)/C(=C\c1cccs1)NC(=O)c1cccs1,18*,8,4,-5,1
COc1ccc(Cn2cc(COC(=O)Nc3ccc(F)cc3)nn2)cc1,.,5,.,-2,.
COC(=O)C1CN(Cc2ccc(C)cc2)CCS(=O)(=O)N1Cc1cn(Cc2ccc(Cl)cc2)nn1 (stereo unspecified),.,7,.,-4,.
Cc1ccc(C(=O)N(C)[C@H]2C[C@H]3c4[nH]c5c(-c6cccc(C)c6)cccc5c4CCN3C[C@H]2[C@H](C)O)cc1,.,2,.,-3,.
Cc1ccc(/C=C(\NC(=O)c2ccccc2)C(=O)OCc2ccccc2)cc1,22*,12,-2,-3,-5
Cc1cc(C)n(C(=O)/C(C#N)=N/Nc2cc(Cl)cc(Cl)c2)n1,20*,.,-2,.,-12
CC1=CC(C)(C)Nc2ccc(OC(=O)CN3C(=O)c4cccc5cccc(c45)C3=O)cc21,-4,-2,-12,11,37*
Cc1ccc(-n2c(SCC(=O)c3ccc(F)cc3)nnc2-c2cccnc2)cc1,.,3,.,0,.
CCN1CCN(Cc2c(O)ccc3c2O/C(=C\C=C\c2ccccc2)C3=O)CC1,3,1,-6,22*,7
COc1ccc(/C=N/Nc2cc(N(C)C)nc(N(C)C)n2)cc1,0,2,-9,-3,52*
CCCCNC(=O)Cn1c(-c2ccc(OC)cc2)noc1=O,3,2,2,1,2
COc1ccccc1NC(=O)CSC1=NC(=O)C(Cc2ccccc2)C(=O)N1 (stereo unspecified),5,-10,5,3,10
SMILES,CTSL1 counter,TDP2 inh,PAD4 FP inh,PRMT1 inh,GSTO1 inh
CC(C)C[C@@H]1COc2cc(Br)ccc2S(=O)(=O)N1Cc1cn(Cc2ccc(Br)cc2)nn1,.,-9,.,-1,.
COc1ccc(NC(=O)N2CCN(CCC#N)CC2)cc1,17*,2,0,0,3
COc1ccc(/C=N/Nc2nncc3ccccc23)cc1,52*,4,-1,1,0
O=C(OCc1cn(Cc2ccc(F)cc2)nn1)N1CCOCC1,.,-4,.,-1,.
CC(C)C[C@H]1COc2cc(N3CCSCC3)ccc2S(=O)(=O)N1C,.,12,.,0,.
COc1ccccc1OCc1nc(C#N)c(NCCCn2ccnc2)o1,2,2,0,3,20
COc1cc(-n2c(C)nc3cc(C(=O)N4CCCCC4)ccc32)cc(OC)c1OC,.,11,.,-2,.
COc1ccc(C(C(=O)NC2CCCCC2)n2c(=O)c(-c3ccco3)nc3ccccc32)cc1 (stereo unspecified),.,4,.,13,.
CCOC(=O)C(N)CSC1CC(=O)N(CCc2ccccc2)C1=O (stereo unspecified),-1,4,-6,22*,-4
C=CCNC1=C(Cl)C(=O)c2ccccc2C1=O,13,9,-1,-1,68*
CC(Oc1ccc2c(c1)oc(=O)c1ccccc12)C(=O)NC(Cc1c[nH]c2ccc(O)cc12)C(=O)O (stereo unspecified),0,-5,3,22*,-1
O=C(/C=C/c1ccco1)NCC1CCCO1 (stereo unspecified),34*,7,0,8,26
O=C(c1cc(N2C(=O)C3C4CCC(C4)C3C2=O)ccc1Cl)N1CCN(c2ccc(F)cc2)CC1 (stereo unspecified),-2,-11,-6,1,13
CCCN1CCc2c(sc(NC(=O)CCS(=O)(=O)c3ccccc3)c2C(=O)OC)C1,27*,8,-5,6,6
Cc1nc(=S)c2ccccc2[nH]1,2,0,-2,-1,-5
O=C(CCS(=O)(=O)c1ccccc1)Nc1cc(Cl)ccc1F,.,3,.,0,.
O=C(O)/C=C\C(=O)Nc1ccc(N2CCN(c3ccc(Cl)c(Cl)c3)CC2)cc1,8,0,-3,8,28
COc1ccc(-c2c[nH]c(=O)[nH]c2=O)cc1OC,-1,-1,-2,4,-10
CSc1nc(SCCO)c2sc3nc(-c4ccco4)c4c(c3c2n1)CC(C)(C)OC4,.,12,.,22*,.
CCOC(=O)[C@@]12CCCC3=C1N(CCC3)C(=O)[C@H]2CC(=O)NCC12CC3CC(CC(C3)C1)C2,.,5,.,4,.
CC1(C)CC(=O)C2=C(C1)c1c(ccc3ccccc13)NC2c1ccc(Br)o1 (stereo unspecified),57*,3,-1,0,-2
COc1ccccc1N1CCN(C(=O)c2cc3ccccc3[nH]2)CC1,18*,-1,-9,-3,4
Cc1ccc(N2CCN(C(=O)CN3C(=O)c4ccccc4C3=O)CC2)cc1,21*,-1,0,-3,1
Cc1ccc(C2=C(O)C(=O)C(c3ccc(C)cc3)=C(O)C2=O)cc1,.,4,.,3,.
Cc1ccc(-c2n[nH]c(=S)n2C)cc1,.,7,.,1,.

# Compound activity deposited in PubChem BioAssay by The Scripps Research Institute Molecular Screening Center.
